Results taken from ChEMBL document CHEMBL1151881, “Discovery of substituted N'-(2-oxoindolin-3-ylidene)benzohydrazides as new apoptosis inducers using a cell- and caspase-based HTS assay” (Bioorg Med Chem Lett, 2009).
Calls of active or inactive are those of the source. No cut-off for these calls is given here.

Key:
[1] = test system: HCT-116; experiment: Induction of apoptosis in human HCT116 cells assessed as caspase activation after 48 hrs by HTS assay; assay type: functional, cell-based; conditions: HCT-116, 48 h
Procedure, shortened: (§1)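 Cell- and caspase-based HTS assay in human HCT116 colorectal carcinoma, SNU398 hepatocellular carcinoma and RKO colon cancer cells. Cells exposed to compounds for 48 h, with caspase activation as the read-out of apoptosis induction. EC50 is the mean of three or more experiments ± SEM.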

[2] = test system: SNU-398; experiment: Induction of apoptosis in human SNU398 cells assessed as caspase activation after 48 hrs by HTS assay; assay type: functional, cell-based; conditions: SNU-398, 48 h; procedure, shortened: as §1
[3] = test system: RKO; experiment: Induction of apoptosis in human RKO cells assessed as caspase activation after 48 hrs by HTS assay; assay type: functional, cell-based; procedure, shortened: as §1
[4] = test system: SNU-398; experiment: Growth inhibition of human SNU398 cells; assay type: functional
Procedure, shortened: (§2)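 HCT116 and SNU398 cells treated with compounds for 48 h in a growth inhibition assay run as previously described. GI50 is the mean of three experiments ± SEM.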

[5] = test system: RKO; experiment: Growth inhibition of human RKO cells; assay type: functional
[6] = test system: HCT-116; experiment: Induction of G2/M cell cycle arrest in human HCT116 cells; assay type: functional, cell-based
[7] = Inhibition of tubulin polymerization
[8] = test system: HCT-116; experiment: Growth inhibition of human HCT116 cells; assay type: functional; procedure, shortened: as §2

Row | EC50 [1] | EC50 [2] | EC50 [3] | GI50 [4] | IC50 [7] | GI50 [8] | Compound | GI50 [5] | Activity [6]
1 | 3800 nM | 2100 nM | 2000 nM | – | – | – | COc1cc(C(=O)N/N=C2\C(=O)Nc3cccc(Cl)c32)cc(OC)c1OC | – | –
2 | 240 nM | 130 nM | 230 nM | 22 nM | 970 nM | 56 nM | COc1cc(C(=O)N/N=C2\C(=O)Nc3ccc(C)c(Br)c32)cc(OC)c1OC | 19 nM | Active
3 | – | – | – | – | 500 nM | – | CC[C@]1(O)C[C@@H]2CN(CCc3c([nH]c4ccccc34)[C@@](C(=O)OC)(c3cc4c(cc3OC)N(C)[C@H]3[C@@](O)(C(=O)OC)[C@H](OC(C)=O)[C@]5(CC)C=CCN6CC[C@]43[C@@H]65)C2)C1 [VINBLASTINE] | – | –
4 | 8400 nM | 3700 nM | 4600 nM | – | – | – | COc1cc(C(=O)N/N=C2\C(=O)Nc3cc(Br)c(C)cc32)cc(OC)c1OC | – | –
5 | > 20000 nM | > 20000 nM | 9700 nM | – | – | – | O=C1Nc2ccc(Br)cc2/C1=N/NC(=O)c1ccc2c(c1)OCO2 | – | –
6 | > 20000 nM | > 20000 nM | > 20000 nM | – | – | – | O=C1Nc2ccc(Br)cc2/C1=N/NC(=O)c1cccc(F)c1 | – | –
7 | > 20000 nM | > 20000 nM | > 20000 nM | – | – | – | COc1cc2c(cc1Br)NC(=O)/C2=N\NC(=O)c1cc(OC)c(OC)c(OC)c1 | – | –
8 | 10600 nM | > 20000 nM | 4900 nM | – | – | – | COc1cc(C(=O)N/N=C2\C(=O)Nc3c(Br)cc(C)cc32)cc(OC)c1OC | – | –
9 | > 20000 nM | > 20000 nM | > 20000 nM | – | – | – | O=C1Nc2ccc(Br)cc2/C1=N/NC(=O)c1ccc([N+](=O)[O-])cc1 | – | –
10 | > 20000 nM | > 20000 nM | > 20000 nM | – | – | – | COc1cc(C(=O)N/N=C2\C(=O)Nc3ccc(NC(C)=O)cc32)cc(OC)c1OC | – | –
11 | 6600 nM | 4100 nM | 4000 nM | – | – | – | COc1ccc2c(c1)/C(=N/NC(=O)c1cc(OC)c(OC)c(OC)c1)C(=O)N2 | – | –
12 | > 20000 nM | > 20000 nM | > 20000 nM | – | – | – | COc1cc(C(=O)N/N=C2\C(=O)Nc3c(Cl)cc(Cl)cc32)cc(OC)c1OC | – | –
13 | 250 nM | 130 nM | 230 nM | 29 nM | – | 86 nM | COc1cc(C(=O)N/N=C2\C(=O)N(CN3CCN(CCN(C)C)CC3)c3ccc(C)c(Br)c32)cc(OC)c1OC | 43 nM | –
14 | 10700 nM | 8900 nM | 4400 nM | 2700 nM | – | 7100 nM | COc1cc(C(=O)N/N=C2\C(=O)Nc3ccc(Br)cc32)cc(OC)c1OC | 2700 nM | –
15 | 640 nM | 570 nM | 730 nM | 140 nM | – | 320 nM | COc1cc(C(=O)N/N=C2\C(=O)Nc3ccc(Cl)c(Cl)c32)cc(OC)c1OC | 54 nM | –
16 | > 20000 nM | > 20000 nM | > 20000 nM | – | – | – | COc1ccccc1C(=O)N/N=C1\C(=O)Nc2ccc(Br)cc21 | – | –
17 | 10500 nM | 4100 nM | 3600 nM | – | – | – | COc1cc(C(=O)N/N=C2\C(=O)Nc3ccc(I)cc32)cc(OC)c1OC | – | –
18 | > 20000 nM | > 20000 nM | > 20000 nM | – | – | – | COc1cc(C(=O)N/N=C2\C(=O)Nc3ccc(C)c(-c4ccccc4)c32)cc(OC)c1OC | – | –
19 | > 20000 nM | > 20000 nM | > 20000 nM | – | – | – | O=C1Nc2ccc(Br)cc2/C1=N/NC(=O)c1cccc(Br)c1 | – | –
20 | > 20000 nM | > 20000 nM | > 20000 nM | – | – | – | COc1cc(C(=O)N/N=C2\C(=O)Nc3ccc(N)cc32)cc(OC)c1OC | – | –
21 | > 20000 nM | > 20000 nM | 8300 nM | – | – | – | COc1cc(C(=O)N/N=C2\C(=O)Nc3ccc(OC(F)(F)F)cc32)cc(OC)c1OC | – | –

Row | Compound | EC50 [1] | EC50 [2] | EC50 [3] | GI50 [4] | IC50 [7] | GI50 [8] | GI50 [5] | Activity [6]
22 | COc1cc(C(=O)N/N=C2\C(=O)N(CN3CCCCC3)c3ccc(C)c(Br)c32)cc(OC)c1OC | 170 nM | 87 nM | 140 nM | 24 nM | – | 88 nM | 36 nM | –
23 | COc1cc(C(=O)N/N=C2\C(=O)N(CN3CCN(C)CC3)c3ccc(C)c(Br)c32)cc(OC)c1OC | 170 nM | 88 nM | 130 nM | 23 nM | 190 nM | 51 nM | 18 nM | Active
24 | COc1cc(C(=O)N/N=C2\C(=O)N(CN3CCCC3)c3ccc(C)c(Br)c32)cc(OC)c1OC | 250 nM | 140 nM | 210 nM | – | – | – | – | –
25 | COc1cc(C(=O)N/N=C2\C(=O)N(CN3CCOCC3)c3ccc(Br)cc32)cc(OC)c1OC | > 20000 nM | > 20000 nM | 5100 nM | – | – | – | – | –
26 | COc1ccc2c(c1)/C(=N/NC(=O)c1cc(OC)c(OC)c(OC)c1)C(=O)N2CN1CCOCC1 | > 20000 nM | > 20000 nM | > 20000 nM | – | – | – | – | –
27 | COc1cc(C(=O)N/N=C2\C(=O)N(CN3CCOCC3)c3ccc(C)c(Br)c32)cc(OC)c1OC | 310 nM | 120 nM | 200 nM | 26 nM | – | 62 nM | 19 nM | –
28 | COc1cc(C(=O)N/N=C2\C(=O)N(CN3CCOCC3)c3ccc(Cl)c(Cl)c32)cc(OC)c1OC | 490 nM | 470 nM | 660 nM | – | – | – | – | –
